*1 amine or outer side, *2 acyl side, *3 side chain or, on linkers, in order; H or OH if unused. Where a SMILES comes first, the peptide text is derived from it. Bridges are numbered along the chain shown (N, C = ends). TBMB = c1c(C[*:1])cc(C[*:3])cc1C[*:2]; mXylylene = c1cc(C[*:1])cc(C[*:2])c1

For the test, the target named is T1, Sortase A (Staphylococcus aureus, UniProt Q9S446).
T1 sequence (Q9S446 whole entry): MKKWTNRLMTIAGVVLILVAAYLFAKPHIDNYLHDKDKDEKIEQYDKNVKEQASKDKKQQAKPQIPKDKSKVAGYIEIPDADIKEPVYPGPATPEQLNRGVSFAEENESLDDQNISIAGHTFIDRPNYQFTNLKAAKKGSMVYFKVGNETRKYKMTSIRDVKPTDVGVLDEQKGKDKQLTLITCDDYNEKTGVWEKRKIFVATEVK
Description: Inhibition of Staphylococcus aureus His6-biotinylated SrtA expressed in Escherichia coli XL1-blue using Dabcyl-LPETG-Edans as substrate assessed as residual activity by fluorescence assay. In a few lines:
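(His)6-SrtA26−206 from E. coli XL1-blue, purified by Ni affinity and gel filtration. Enzyme at 2.5 μM incubated with varied peptide concentrations (up to 300 μM). Residual activity measured with 20 μM Dabcyl-LPETG-Edans and 200 μM triglycine in 50 mM Tris-Cl pH 7.4, 150 mM NaCl, 5 mM CaCl2, 0.1% BSA, 37 °C. Fluorescence read at ex 350/em 480 nm. Ki from Supporting Information equations; at least three measurements.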
The term Ki denotes a measure of affinity in units of concentration, obtained from inhibition or displacement. For `CC[C@H](C)[C@@H]1NC(=O)[C@H](CO)NC(=O)[C@@H](NC(=O)[C@H](C)N)CSCc2cc3cc(c2)CSC[C@H](NC(=O)[C@@H]2CCCN2C(=O)[C@@H]2CCCN2C(=O)[C@H](CC(C)C)NC1=O)C(=O)N[C@@H](CC(N)=O)C(=O)N1CCC[C@H]1C(=O)N1CCC[C@H]1C(=O)N[C@@H](CCC(N)=O)C(=O)N[C@H](C(=O)NCC(N)=O)CSC3`, the Ki was found to be 11.1 µM.
With `CC(C)C[C@@H]1NC(=O)[C@H](CCC(N)=O)NC(=O)[C@H](CCCNC(=N)N)NC(=O)[C@H](NC(=O)[C@H](C)N)CSCc2cc3cc(c2)CSC[C@H](C(=O)NCC(N)=O)NC(=O)[C@H](C(C)C)NC(=O)[C@H](Cc2ccc(O)cc2)NC(=O)[C@H](CCC(=O)O)NC(=O)[C@H](C)NC(=O)[C@H](CSC3)NC(=O)[C@@H]2CCCN2C(=O)[C@@H]2CCCN2C1=O`, the Ki was 45.5 µM.
Turning to `CC[C@H](C)[C@@H]1NC(=O)[C@H](CO)NC(=O)[C@@H](NC(=O)[C@H](C)N)CSCc2cc3cc(c2)CSC[C@H](NC(=O)[C@@H]2CCCN2C(=O)[C@@H]2CCCN2C(=O)[C@H](CC(C)C)NC1=O)C(=O)N[C@H](CC(N)=O)C(=O)N1CCC[C@H]1C(=O)N1CCC[C@H]1C(=O)N[C@@H](CCC(N)=O)C(=O)N[C@H](C(=O)NCC(N)=O)CSC3`, the Ki amounted to 11.1 µM.
On to `CC[C@H](C)[C@@H]1NC(=O)[C@H](C)NC(=O)[C@@H](NC(=O)[C@H](C)N)CSCc2cc3cc(c2)CSC[C@H](NC(=O)[C@@H]2CCCN2C(=O)[C@@H]2CCCN2C(=O)[C@H](CC(C)C)NC1=O)C(=O)N[C@@H](CCC(N)=O)C(=O)N1CCC[C@H]1C(=O)N[C@@H](CCCNC(=N)N)C(=O)N[C@H](C(=O)NCC(N)=O)CSC3`, for which the Ki was found to be 21.5 µM.
Regarding `CC[C@H](C)[C@@H]1NC(=O)[C@H](C)NC(=O)[C@@H](NC(=O)[C@H](C)N)CSCc2cc3cc(c2)CSC[C@H](C(=O)NCC(N)=O)NC(=O)[C@H](CCCNC(=N)N)NC(=O)[C@@H]2CCCN2C(=O)[C@H](CCC(N)=O)NC(=O)[C@H](CSC3)NC(=O)[C@@H]2CCCN2C(=O)[C@@H]2CCCN2C(=O)[C@H](CC(C)C)NC1=O`, the Ki came out at 21.5 µM.
For the compound `CC(C)C[C@@H]1NC(=O)[C@H](CCC(N)=O)NC(=O)[C@H](CCCNC(=N)N)NC(=O)[C@@H](NC(=O)[C@H](C)N)CSCc2cc3cc(c2)CSC[C@H](NC(=O)[C@@H]2CCCN2C(=O)[C@@H]2CCCN2C1=O)C(=O)N[C@@H](C)C(=O)N[C@@H](CCC(=O)O)C(=O)N[C@@H](Cc1ccc(O)cc1)C(=O)N[C@@H](C(C)C)C(=O)N[C@H](C(=O)NCC(N)=O)CSC3`, the Ki worked out at 45.5 µM.
As for `CC(C)C[C@@H]1NC(=O)[C@@H](NC(=O)[C@H](C)N)CSCc2cc3cc(c2)CSC[C@H](NC(=O)[C@@H]2CCCN2C(=O)[C@@H]2CCCN2C(=O)[C@H](CC(C)C)NC(=O)[C@H](CCC(N)=O)NC1=O)C(=O)N[C@@H](CO)C(=O)N[C@@H](CO)C(=O)N1CCC[C@H]1C(=O)N[C@H](C(=O)NCC(N)=O)CSC3` (H-ACLQLPPCSSPCG-NH2; linker 2-8-12 via TBMB), the Ki is 11.6 µM.
As to `CC[C@H](C)[C@@H]1NC(=O)[C@H](CO)NC(=O)[C@H](CO)NC(=O)[C@@H]2CSCc3cc(cc(c3)CSC[C@@H](C(=O)NCC(N)=O)NC(=O)[C@@H]3CCCN3C(=O)[C@@H]3CCCN3C(=O)[C@H](CC(C)C)NC1=O)CSC[C@H](NC(=O)[C@H](C)N)C(=O)N[C@@H](CCSC)C(=O)N[C@@H](Cc1ccc(O)cc1)C(=O)N[C@@H](CCC(N)=O)C(=O)N[C@@H](C)C(=O)N[C@@H](C)C(=O)N[C@@H](CC(C)C)C(=O)N2` (H-ACMYQAALCSSILPPCG-NH2; linker 2-9-16 via TBMB), the Ki was 9.4 µM.
Take `CC(C)C[C@@H]1NC(=O)[C@@H]2CCCN2C(=O)[C@@H](NC(=O)[C@H](C)N)CSCc2cc3cc(c2)CSC[C@H](NC(=O)[C@@H]2CCCN2C(=O)[C@@H]2CCCN2C(=O)[C@H](CC(C)C)NC1=O)C(=O)N[C@@H](C)C(=O)N[C@@H](CC(=O)O)C(=O)N[C@@H](CC(=O)O)C(=O)N[C@H](C(=O)NCC(N)=O)CSC3` (H-ACPLLPPCADDCG-NH2; linker 2-8-12 via TBMB): the Ki amounted to 3 µM.
In the case of `CC(C)C[C@@H]1NC(=O)[C@@H]2CCCN2C(=O)[C@@H](NC(=O)[C@H](C)N)CSCc2cc3cc(c2)CSC[C@H](NC(=O)[C@@H]2CCCN2C(=O)[C@@H]2CCCN2C(=O)[C@H](CC(C)C)NC1=O)C(=O)N[C@@H](Cc1cnc[nH]1)C(=O)N[C@@H](CC(C)C)C(=O)N1CCC[C@H]1C(=O)N[C@@H](CCC(N)=O)C(=O)N[C@H](C(=O)NCC(N)=O)CSC3` (H-ACPLLPPCHLPQCG-NH2; linker 2-8-13 via TBMB), the inhibitory constant (Ki) lay in the range of 9.3 to 13.3 µM.
Take `CC(C)C[C@@H]1NC(=O)[C@H](CO)NC(=O)[C@@H]2CSCc3cc(cc(c3)CSC[C@H](NC(=O)[C@H](C)N)C(=O)N3CCC[C@H]3C(=O)N[C@@H](CC(C)C)C(=O)N[C@@H](CC(C)C)C(=O)N3CCC[C@H]3C(=O)N3CCC[C@H]3C(=O)N2)CSC[C@@H](C(=O)NCC(=O)O)NC(=O)[C@H](CC(=O)O)NC1=O` (H-ACPLLPPCSLDCG-OH; linker 2-8-12 via TBMB): the Ki turned out to be 1.5 µM.
Consider `CC(C)C[C@@H]1NC(=O)[C@H](CCC(N)=O)NC(=O)[C@@H]2CCCN2C(=O)[C@@H](NC(=O)[C@H](C)N)CSCc2cccc(c2)CSC[C@@H](C(=O)NCC(N)=O)NC(=O)[C@@H]2CCCN2C(=O)[C@@H]2CCCN2C1=O` (H-ACPQLPPCG-NH2; linker 2-8 via mXylylene), for which the Ki came to 4.9 µM.
Regarding `CC(C)C[C@@H]1NC(=O)[C@@H]2CSCc3cc(cc(c3)CSC[C@H](NC(=O)[C@H](C)N)C(=O)N3CCC[C@H]3C(=O)N[C@@H](CCC(N)=O)C(=O)N[C@@H](CC(C)C)C(=O)N3CCC[C@H]3C(=O)N3CCC[C@H]3C(=O)N2)CSC[C@@H](C(=O)NCC(N)=O)NC(=O)[C@@H]2CCCN2C(=O)[C@H](Cc2ccc(O)cc2)NC1=O` (H-ACPQLPPCLYPCG-NH2; linker 2-8-12 via TBMB), the Ki was 7.4 µM.
The same measure for `CC(C)C[C@@H]1NC(=O)[C@H](CCC(N)=O)NC(=O)[C@@H]2CCCN2C(=O)[C@@H](NC(=O)[C@H](C)N)CSCc2cc3cc(c2)CSC[C@H](NC(=O)[C@@H]2CCCN2C(=O)[C@@H]2CCCN2C1=O)C(=O)N[C@@H](CCCNC(=N)N)C(=O)N[C@@H](C(C)C)C(=O)N[C@@H](CO)C(=O)N[C@H](C(=O)NCC(N)=O)CSC3` (H-ACPQLPPCRVSCG-NH2; linker 2-8-12 via TBMB): 4.3 µM; for `CC[C@H](C)[C@@H]1NC(=O)CNC(=O)[C@H](CCC(N)=O)NC(=O)[C@@H](NC(=O)[C@H](C)N)CSCc2cc3cc(c2)CSC[C@H](NC(=O)[C@@H]2CCCN2C(=O)[C@@H]2CCCN2C(=O)[C@H](CC(C)C)NC1=O)C(=O)NCC(=O)N[C@@H](CCCNC(=N)N)C(=O)NCC(=O)NCC(=O)NCC(=O)N[C@H](C(=O)NCC(N)=O)CSC3` (H-ACQGILPPCGRGGGCG-NH2; linker 2-9-15 via TBMB): 42 µM.
As to `CC[C@H](C)[C@@H]1NC(=O)CNC(=O)[C@H](CCC(N)=O)NC(=O)[C@@H](NC(=O)[C@H](C)N)CSCc2cc3cc(c2)CSC[C@H](NC(=O)[C@@H]2CCCN2C(=O)[C@@H]2CCCN2C(=O)[C@H](CC(C)C)NC1=O)C(=O)NCC(=O)N[C@@H](CCCNC(=N)N)C(=O)NCC(=O)NCC(=O)NCC(=O)NCC(=O)N[C@H](C(=O)NCC(N)=O)CSC3` (H-ACQGILPPCGRGGGGCG-NH2; linker 2-9-16 via TBMB), the Ki came out at 42 µM.
As for `CC(C)C[C@@H]1NC(=O)[C@H](CCC(N)=O)NC(=O)[C@@H](NC(=O)[C@H](C)N)CSCc2cc3cc(c2)CSC[C@H](NC(=O)[C@@H]2CCCN2C(=O)[C@@H]2CCCN2C(=O)[C@H](CC(C)C)NC1=O)C(=O)N1CCC[C@H]1C(=O)N[C@@H](Cc1ccccc1)C(=O)N[C@@H](CC(N)=O)C(=O)N[C@H](C(=O)NCC(N)=O)CSC3` (H-ACQLLPPCPFNCG-NH2; linker 2-8-12 via TBMB), the Ki worked out at 19.3 µM.
As for `CC(C)C[C@@H]1NC(=O)[C@H](CCC(N)=O)NC(=O)[C@H](CCCNC(=N)N)NC(=O)[C@@H](NC(=O)[C@H](C)N)CSCc2cc3cc(c2)CSC[C@H](NC(=O)[C@@H]2CCCN2C(=O)[C@@H]2CCCN2C1=O)C(=O)N[C@@H](CO)C(=O)N[C@@H](Cc1ccccc1)C(=O)N[C@@H](CCC(=O)O)C(=O)N[C@H](C(=O)NCC(N)=O)CSC3` (H-ACRQLPPCSFECG-NH2; linker 2-8-12 via TBMB), the Ki turned out to be 11.6 µM.
As for `CC(C)C[C@@H]1NC(=O)[C@H]([C@@H](C)O)NC(=O)[C@@H](NC(=O)[C@H](C)N)CSCc2cc3cc(c2)CSC[C@H](NC(=O)[C@@H]2CCCN2C(=O)[C@@H]2CCCN2C(=O)[C@H](CC(C)C)NC1=O)C(=O)N[C@@H]([C@@H](C)O)C(=O)N1CCC[C@H]1C(=O)N[C@@H](CC(=O)O)C(=O)N[C@@H](CCC(N)=O)C(=O)N[C@H](C(=O)NCC(N)=O)CSC3` (H-ACTLLPPCTPDQCG-NH2; linker 2-8-13 via TBMB), the Ki was found to be 32.1 µM.
Consider `CC(C)C[C@@H]1NC(=O)[C@H](CCC(N)=O)NC(=O)[C@@H]2CCCN2C(=O)[C@@H]2CSCc3cc(cc(c3)CSC[C@@H](C(=O)NCC(=O)O)NC(=O)[C@@H]3CCCN3C(=O)[C@@H]3CCCN3C1=O)CSC[C@H](NC(=O)[C@H](C)N)C(=O)N[C@@H]([C@@H](C)O)C(=O)N[C@@H](CO)C(=O)N[C@@H](CCCNC(=N)N)C(=O)N2` (H-ACTSRCPQLPPCG-OH; linker 2-6-12 via TBMB), for which the Ki was determined as 1.8 µM.
